Source: PubChem BioAssay
This is a sample that favours compounds with a hit; in the whole collection about 0.72% have one here.
mIAP act: activators of mouse IAP, primary screen, biochemical, luminescence, uHTS; activation factor at 10 µM; intestinal alkaline phosphatase [Mus musculus]; AID 2805, 2010; muIAP, CDP-Star luminescence, 30 min; active compounds read high; 1 = vehicle-only enzyme signal, 0 = enzyme-free wells; 330,000 tested, 0.24% active;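 active means activation factor of at least 2 at 20 µM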
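Assay system: mouse IAP enzyme / Compound: DMSO-dissolved test compounds / Timing: 30 min, room temperature / Measured by: luminescence from enzymatic CDP-Star hydrolysis / Control set: DMSO-only wells, enzyme-free buffer wells as negative control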
hIAP inh: human IAP inhibitors, primary screen, biochemical, luminescence, uHTS. Intestinal-type alkaline phosphatase (Homo sapiens), P09923. purified IAP, CDP-Star luminescence, 30 min. AID 2544, 2010. inhibition, % at 10 µM. 330,000 tested, 0.12% active;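 active means inhibition reaching a set limit with compound at 10 µM in the primary screen, cut at about 35% in these data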;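 further: plate controls were DMSO wells with enzyme for no effect and no-enzyme buffer wells for full effect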
Target sequence (P09923 whole entry, looked up): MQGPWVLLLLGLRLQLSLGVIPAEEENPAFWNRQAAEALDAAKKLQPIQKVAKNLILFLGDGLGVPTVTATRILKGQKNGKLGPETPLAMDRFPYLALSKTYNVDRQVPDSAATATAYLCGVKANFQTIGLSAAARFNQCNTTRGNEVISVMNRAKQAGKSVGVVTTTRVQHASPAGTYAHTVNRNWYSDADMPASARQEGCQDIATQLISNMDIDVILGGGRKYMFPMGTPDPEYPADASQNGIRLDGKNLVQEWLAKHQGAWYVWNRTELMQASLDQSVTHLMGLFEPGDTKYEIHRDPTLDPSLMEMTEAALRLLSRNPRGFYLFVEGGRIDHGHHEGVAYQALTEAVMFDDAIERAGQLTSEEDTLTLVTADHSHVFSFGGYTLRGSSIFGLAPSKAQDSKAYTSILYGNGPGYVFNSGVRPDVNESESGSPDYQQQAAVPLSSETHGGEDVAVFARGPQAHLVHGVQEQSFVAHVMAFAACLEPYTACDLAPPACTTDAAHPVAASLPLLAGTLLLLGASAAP
bIAP inh: bovine intestinal alkaline phosphatase inhibitors, primary screen, selectivity assay for TNAP inhibitor project, biochemical, bovine IAP, CDP-star luminescence; purified bovine IAP, 30 min; alkaline phosphatase, intestinal [Bos taurus]; 190,000 tested, under 10 active; AID 1019, 2008; inhibition, % at 20 µM;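 active means over 50% inhibition of intestinal alkaline phosphatase at 20 µM in the single-dose screen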
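Assay system – bovine IAP enzyme · Quantity – bovine IAP at 1/65,000,000 final dilution · Detection – CDP-star luminescence signal · Times – 30 min reaction at room temperature · Also added – CDP-star substrate at 30 µM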
mIAP block: inhibitors of mouse IAP, primary screen, biochemical, luminescence, uHTS | purified mouse IAP, CDP-Star luminescence, 30 min | inhibition, % at 10 µM | 330,000 tested, 0.2% active | AID 2806, 2010;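 active means inhibition of at least 40% at 10 µM in the primary screen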;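 further: plate controls were DMSO with enzyme for no effect and no enzyme wells for full effect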
bIAP act: bovine intestinal alkaline phosphatase activators, primary screen, biochemical, bovine IAP, CDP-star luminescence | alkaline phosphatase, intestinal [Bos taurus] | purified bovine IAP, 30 min; active compounds read high; fold of DMSO-control signal, blank-subtracted | activation factor at 20 µM | 200,000 tested, 0.17% active | AID 1016, 2008;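 active means activation factor of 2 or more at 20 µM, a signal rise over negative controls twice the positive control's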
hIAP act: human IAP activators, primary screen, biochemical, luminescence, uHTS | purified human IAP, CDP-Star luminescence, 30 min; active compounds read high; 1 = vehicle-only enzyme, 0 = enzyme-free background | 330,000 tested, 0.16% active | activation factor at 10 µM | AID 2524, 2010;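 active means activation factor of the enzyme at least 2-fold when tested at 20 µM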
* = called active by the depositor; i = inactive; . = no result given.

SMILES	mIAP act	hIAP inh	bIAP inh	mIAP block	bIAP act	hIAP act
Cc1ccc(C2(C)NC(=O)N(CC(=O)c3ccc(Cl)s3)C2=O)cc1 (stereo not given)	0.85	-5.5	-97.2	15.0	2*	1.05
O=C1/C(=C/c2ccc(N3CCOCC3)o2)SC(=Nc2ccccc2)N1CCc1c[nH]c2ccccc12	0.88	42.6*	39.7	12.0	0.6	0.574
COc1cccc(-c2cccc(NC(=O)C3CCN(Cc4ccc(CO)o4)CC3)c2)c1	0.974	7.8	.	2.6	.	0.922
COc1ccc(NC(=O)COC(=O)Cc2c(F)cccc2Cl)cc1OC	1.02	-13.0	-3.6	-2.5	1	1.13
CC1CCN(S(=O)(=O)c2ccc3c(c2)CCN3C(=O)C2CCC2)CC1	0.984	18.4	.	1.6	.	0.816
C[C@@H](C(=O)Nc1ccc2ccccc2c1)[C@@H]1C[C@@]1(C)[C@@H](NC(=O)OCc1ccccc1)c1ccccc1	2.04*	-2.8	.	-104.0	.	1.03
S=C(Nc1ccc(N2CCOCC2)cc1)Nc1ccc2nc(-c3ccco3)c(-c3ccco3)nc2c1	0.553	11.9	22.8	44.7*	0.8	0.881
COc1cc(NC(=O)C2CCC(CNc3c(N4CCC(C)CC4)c(=O)c3=O)CC2)cc(OC)c1 (stereo not given)	1.23	8.2	-28.0	-23.0	1.3	0.918
C=C(C)[C@@H]1CC[C@]2(C(=O)O)CC[C@]3(C)C(CCC4[C@@]5(C)CC[C@H](O)C(C)(C)C5CC[C@]43C)C12 (stereo not given in full)	0.53	-28.2	.	47.0*	.	1.28
COc1cccc(CNC(=O)CCC2CCCN(C(=O)c3cc(C)on3)C2)c1 (stereo not given)	1.14	-5.1	-1.4	-13.5	1	1.05
c1ccc(N2N=C(c3cccs3)CC2c2ccco2)cc1 (stereo not given)	2.08*	18.0	-13.6	-108.2	1.1	0.82
CCCCNc1nc2ccccc2[nH]1	0.907	-14.4	-209.9	9.3	3.1*	1.14
COc1ccc(CC(O)COS(N)(=O)=O)cc1 (stereo not given)	1.07	12.2	.	-7.2	.	0.878
Cc1ccc(SCCNC(=S)Nc2ccccc2)cc1	2.15*	-27.2	37.1	-115.3	0.6	1.27
COc1ccc(NC(=O)C2CCC(CNc3c(N4CCC(C)CC4)c(=O)c3=O)CC2)cc1OC (stereo not given)	0.999	18.3	-205.8	0.1	3.1*	0.817
Cc1ccc(CN2CCSc3ccc(C(=O)NC4CCCC4)cc32)cc1	1.22	-26.3	.	-21.8	.	1.26
Cc1noc(-c2ccccc2)c1NC(=O)Nc1ccc(Cl)cc1	3.06*	-10.0	.	-205.7	.	1.1
O=C(NCCCc1ccccc1)Nc1cccc(Cl)c1	4.18*	-5.5	-1.5	-317.9	1	1.05
CCCCc1nnc(NC(=O)c2oc3ccccc3c2C)s1	1.02	-20.6	.	-1.6	.	1.21
O=C(Nc1ccc(Cl)c(C(F)(F)F)c1)NC1CC2CCCC(C1)N2C1CC1 (stereo not given)	4.37*	7.9	.	-337.1	.	0.921
CCC1(c2ccc(C)cc2)NC(=O)N(C(C)C(=O)Nc2ccc(N3CCOCC3)cc2)C1=O (stereo not given)	0.928	12.4	.	7.2	.	0.876
CCOC(=O)c1cc(-c2ccccc2)nn1CC1CC(c2ccc(OC)cc2)=NO1 (stereo not given)	1.03	-14.8	.	-3.2	.	1.15
CC(C)(C)OC(=O)NCCCCCc1cn([C@@H](CO)C(=O)NCCCCCCCCCCC(=O)N2CCN(C(=O)OC(C)(C)C)CC2)nn1	1.07	8.9	.	-6.6	.	0.911
Cc1cccc2nc(CSc3nc4ccccc4[nH]3)cn12	0.901	8.4	-155.3	9.9	2.6*	0.916
CC(C)c1ccc(NC(=O)C(c2ccc3c(c2)OCO3)N2CCN(C(=O)c3ccco3)CC2)cc1 (stereo not given)	2.07*	-7.7	-55.6	-107.1	1.6	1.08
SMILES	mIAP act	hIAP inh	bIAP inh	mIAP block	bIAP act	hIAP act
C#CCOCCOCCOCCNc1nc(N2CCN(C(=O)[C@H]([C@@H](C)CC)n3cc([C@@H](N)Cc4ccc(O)cc4)nn3)CC2)nc(N2CCN(C(=O)[C@H](Cc3cc4ccccc4[nH]3)n3cc([C@@H](N)C(C)CC)nn3)CC2)n1 (stereo not given in full)	1.39	20.1	-59.0	-39.0	1.6	0.799
NS(=O)(=O)c1cccc(C(=O)NC2CCSc3ccccc32)c1 (stereo not given)	1.21	4.9	.	-21.2	.	0.951
COc1ccc(Cc2n[nH]c(=S)n2C)cc1Br	0.937	4.8	-1.9	6.3	1	0.952
CCOC(=O)C1CCN(C(=O)c2ccc(OCC(=O)Nc3ccc(OCC)cc3)c(OC)c2)CC1	1.08	1.1	.	-8.1	.	0.989
CC1Sc2ccc(C(=O)NCc3ccccn3)cc2NC1=O (stereo not given)	0.79	3.5	.	21.0	.	0.965
CC1=NN(C(C#N)c2ccccc2C)C(C)(C)C1 (stereo not given)	1.04	-19.8	-8.4	-3.9	1.1	1.2
Cc1noc(-c2ccccc2)c1NC(=O)Nc1ccccc1	1.49	1.3	.	-49.4	.	0.987
COc1cccc(C(O)c2nc3ccccc3n2C(C)C)c1 (stereo not given)	0.97	-14.5	-105.4	3.0	2.1*	1.15
CC(=O)OCCCNc1cc(SCc2ccco2)c2nonc2c1[N+](=O)[O-]	0.501	-3.9	14.9	49.9*	0.9	1.04
Fc1ccccc1N1CC(c2ccccc2)C(c2cccs2)=N1 (stereo not given)	2.19*	-10.4	-70.4	-118.6	1.7	1.1
COc1ccc(Cl)cc1NC(=O)C(C)N1CCN(C/C=C/c2ccccc2)CC1 (stereo not given)	1.12	17.9	-234.1	-12.4	3.3*	0.821
Cn1c(CNc2ccc(Cl)cc2)nc2ccccc21	1.16	1.1	35.4	-16.3	0.6	0.99
O=C1CCCN1CCC(=O)N1CCCC(CO)(Cc2ccccc2)C1 (stereo not given)	1.04	12.3	.	-4.4	.	0.877
O=C(Nc1cccc2ccccc12)c1cn(-c2ccccc2)nc1-c1cccs1	2.18*	-2.4	-11.6	-118.4	1.1	1.02
CCOC(=O)c1sc(NC(=O)Nc2ccccc2Cl)cc1C	3.21*	2.8	3.5	-220.7	1	0.972
COc1cc2c(cc1OC)C(C(=O)Nc1ccc3c(c1)OCCO3)C1c3ccccc3CCN1C2=O (stereo not given)	1.94	4.7	-145.9	-94.3	2.5*	0.953
COC(=O)Nc1ccc(S(=O)(=O)Nc2ccc(O)cc2)cc1	0.882	-5.1	-142.1	11.8	2.4*	1.05
Cc1ccc(NC(=S)NC2CCSc3ccccc32)cc1 (stereo not given)	3.69*	-33.3	.	-268.6	.	1.33
COc1cccc(C(C)NC(=S)NCc2ccc(Cl)cc2)c1 (stereo not given)	2.48*	-22.3	23.2	-148.4	0.8	1.22
CCN1CCc2c(OCc3ccccc3)cccc2C1=O	1.03	6.3	-5.1	-3.4	1.1	0.937
